From PubChem
RBBP9 inh: human RBBP9 hydrolase inhibition; inhibition, % at 7.94 µM; hit rate 0.2% among 220,000; recombinant RBBP9, FP-Rh probe fluorescence polarization;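 active means inhibition above the campaign mean of all tested compounds plus 3 SD, cut at about 14% in these data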;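 further: plate controls were DMSO wells with RBBP9 for no effect and wells lacking RBBP9 protein for full effect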
Target sequence (O75884 whole entry, looked up): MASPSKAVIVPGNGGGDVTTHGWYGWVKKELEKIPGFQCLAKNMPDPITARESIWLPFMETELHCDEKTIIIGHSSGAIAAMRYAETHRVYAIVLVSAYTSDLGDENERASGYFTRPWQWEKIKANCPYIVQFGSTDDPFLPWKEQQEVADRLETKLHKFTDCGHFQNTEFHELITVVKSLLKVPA
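System: RBBP9 protein / Quantity: 2.5 µM RBBP9 dispensing solution, before mixing / Also added: Serine-hydrolase probe FP-Rh, 375 nM pre-mixing / Dosing: 7.94 µM single dose, 0.794% DMSO / Timing: enzyme-compound preincubation 30 min, then probe labeling 45 min, 25 °C / Signal: FP readout at 525/598 nm / Controls: DMSO-treated enzyme wells and wells lacking RBBP9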
ROMK mod: human ROMK K+ channel modulation, primary screen; hit rate 2% among 130,000; AID 1918; Tet-inducible ROMK, thallium flux fluorescence; actives lie on both sides; P48048; B-score at 10 µM;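 active means signal ratio slope over the read window, or its plate-corrected B-score, at least 3 SD from the plate mean, either direction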;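 further: B-score of the F/F0 ratio slope over 7 to 12 s after thallium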
Target sequence (P48048 whole entry, looked up): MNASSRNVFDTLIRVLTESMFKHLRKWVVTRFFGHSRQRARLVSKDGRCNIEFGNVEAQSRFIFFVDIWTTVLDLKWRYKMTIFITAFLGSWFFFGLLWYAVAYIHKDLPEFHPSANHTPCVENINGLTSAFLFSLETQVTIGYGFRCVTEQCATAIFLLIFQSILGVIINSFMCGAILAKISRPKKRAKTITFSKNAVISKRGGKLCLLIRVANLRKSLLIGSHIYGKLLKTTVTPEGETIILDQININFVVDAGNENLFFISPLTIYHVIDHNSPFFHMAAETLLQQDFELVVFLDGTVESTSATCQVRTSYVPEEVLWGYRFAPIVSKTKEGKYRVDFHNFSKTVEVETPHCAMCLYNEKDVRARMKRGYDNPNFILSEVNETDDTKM
WT yeast gro inh: growth inhibition of WT yeast, mitochondrial fusion screen; inhibition, % at 10 µM; mitochondrial fusion phenotypic screen, WT strain; AID 1362; hit rate 2.1% among 190,000; in the data active means inhibition above about 58%; tested in S. cerevisiae
Cl transport mod: KCC2 (human) Cl- transport modulation. Q9H2X9. hit rate 2.2% among 190,000. B-score of Tl+ flux slope (higher = more flux/activation; lower = inhibition) at 10 µM. KCC2 cells, thallium flux FluoZin-2 fluorescence;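 active means thallium flux slope and its plate-corrected score both differing from the plate sample mean at a set confidence after two filtering rounds, in either direction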;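 further: slope of fluorescence scaled to starting intensity during 10 to 20 s after thallium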
14-3-3 Bad inh: disrupts binding of bovine 14-3-3 zeta to phospho-Bad peptide | P63103 | TR-FRET 14-3-3zeta/Dy647-pBad peptide displacement, 1 h | inhibition, % at 21.7 µM | hit rate 0.71% among 220,000 | AID 781;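 active means inhibition above about 70%, limit read from the data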;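 further: 0% = full 14-3-3 plus peptide FRET controls and 100% = background without 14-3-3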
Target sequence (P63103 whole entry, looked up): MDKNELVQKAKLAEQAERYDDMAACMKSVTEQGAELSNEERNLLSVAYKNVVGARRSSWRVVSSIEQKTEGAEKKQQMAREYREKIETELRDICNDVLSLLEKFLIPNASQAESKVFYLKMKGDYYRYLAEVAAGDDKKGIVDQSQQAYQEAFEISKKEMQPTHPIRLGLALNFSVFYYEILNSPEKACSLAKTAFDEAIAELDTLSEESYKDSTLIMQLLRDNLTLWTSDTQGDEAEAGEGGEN
NCF1 inh: p47phox (human) inhibition. P14598. p47phox/p22phox peptide binding, fluorescence polarization, 2 h. inhibition, % at 24.7 µM. hit rate 0.53% among 220,000. AID 1274;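 active means inhibition above about 30%, limit read from the data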;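 further: 0% = p47phox with labelled peptide and 100% = labelled peptide alone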
KCC2 secondary: KCC2 (human) modulation, secondary assay | shares compounds with Cl transport mod | HEK293-KCC2, thallium flux, FluoZin2 fluorescence; hits give high values | normalised thallium flux (F/F0 slope) at 10 µM | hit rate 15% among 3,700 | AID 1713;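 active means thallium flux slope above the same plate's solvent-only control mean plus 3 SD; inconclusive means the two replicate wells disagree; inactive means no significant difference from solvent-only control wells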
KCC2 bumet counter: thallium flux persisting under bumetanide in KCC2 cells, counter-screen secondary assay | shares compounds with Cl transport mod | HEK293-KCC2 + bumetanide/ouabain, thallium flux FluoZin2; hits give high values | normalized thallium flux at 10 µM | hit rate 49% among 3,700 | AID 1714;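 active means thallium entry rate above the same plate's blocked-transporter control wells by more than 3 SD; inconclusive means the two repeat wells disagree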;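 further: raw slope of fluorescence over initial fluorescence between 10 and 20 s after thallium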
KCC2 secondary2: KCC2 (human) modulation, second secondary assay; hit rate 23% among 3,700; AID 1715; HEK293-KCC2, thallium flux FluoZin2 fluorescence; actives lie on both sides; F/F0 rise rate, 10–20 s post-thallium; shares compounds with Cl transport mod; normalized thallium flux at 10 µM;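 active means thallium flux slope more than 3 SD above or below the plate's solvent-only control mean, mostly below; inconclusive means the two repeat wells disagreed; inactive means no significant shift from solvent-only controls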;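 further: raw slope with 0.1% DMSO as baseline and bumetanide as block control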
HEK counter1: counter-screen for KCC2 modulators: effect in parental HEK293 cells; shares compounds with Cl transport mod; thallium flux FluoZin2, ouabain; baseline-ratio fluorescence slope, 10–20 s after thallium; thallium flux rate (normalised fluorescence) at 10 µM; hit rate 46% among 3,700; AID 1716;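 active means thallium flux rate significantly above the same plate's solvent-only control wells, beyond their mean plus 3 SD; inconclusive means the two replicate wells gave conflicting results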
KCC2 ouabain: KCC2 (human) modulation, ouabain retest; shares compounds with Cl transport mod; HEK293-KCC2, thallium flux FluoZin2 fluorescence; bidirectional: low = inhibitor, high = activator; raw Tl+ flux slope (below DMSO = inhibition, above = activation) at 10 µM; hit rate 48% among 3,700; AID 1717;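 active means thallium flux slope beyond 3 SD from same-plate DMSO control mean in most replicates, usually higher, sometimes lower; inconclusive means repeat tests gave conflicting results; inactive means no significant difference from controls in most replicates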;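 further: slope of initial-normalized fluorescence between seconds 10 and 20 after thallium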
HEK293 Tl flux2: parental HEK flux effect, counter-screen 2; HEK293 parental, thallium flux FluoZin-2 fluorescence slope; hit rate 33% among 3,700; AID 1718; thallium flux slope at 10 µM; shares compounds with Cl transport mod;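 active means thallium flux slope above the same plate's solvent-control mean plus 3 SD in both duplicate wells; inconclusive means duplicate wells that disagreed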;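 further: run without ouabain in cells lacking the KCC2 cotransporter; slope of fluorescence scaled to its starting value between 10 and 20 s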
* marks the source's active call; other numbers are inactive results; u = inconclusive; x = not tested or not shown. Hits are enriched below; roughly 5.8% of the tested compounds scored in any of these assays.

SMILES | RBBP9 inh | ROMK mod | WT yeast gro inh | Cl transport mod | 14-3-3 Bad inh | NCF1 inh | KCC2 secondary | KCC2 bumet counter | KCC2 secondary2 | HEK counter1 | KCC2 ouabain | HEK293 Tl flux2
COc1cc(C(C(=O)Nc2c(C)cccc2C)N(C)C(=O)c2ccc(-n3cnnn3)cc2)ccc1O (stereo unspecified) | 0 | x | x | 0.33 | 2 | -8 | x | x | x | x | x | x
Cc1onc(-c2ccccc2)c1C(=O)NNC(=S)NC(=O)/C=C/c1ccccc1 | 1 | x | -43 | 6.3* | 1 | -3 | 0.013* | 0.037* | 0.035 | 0.017* | 0.035* | 0.012*
CCCn1nc(Oc2nc(NCC)nc(NC(C)C)n2)ccc1=O | -8 | x | 2 | -4.4* | 13 | -22 | 0.009 | 0.0063 | 0.035 | 0.0074 | 0.022 | 0.01
CCOc1ccccc1N1CCN(CC(O)COc2ccc3c(C)cc(=O)oc3c2)CC1 (stereo unspecified) | -1 | 0.2 | 12 | 6.3* | x | 5 | 0.016 | 0.0044 | 0.027 | 0.0065 | 0.015 | 0.0099
O=C(NNC(=O)C12CC3CC(CC(C3)C1)C2)c1ccccn1 | -1 | x | x | 22* | 0 | -11 | 0.006 | 0.041* | 0.044* | 0.027* | 0.042* | 0.03*
O=C(c1ccc(F)cc1F)N1CCN(c2n[nH]c(=O)[nH]c2=O)CC1 | -9 | -0.077 | 7 | 0.017 | -24 | -1 | x | x | x | x | x | x
Cc1nnc2n(c1=O)C(CS(=O)(=O)c1ccc3ccccc3c1)CS2 (stereo unspecified) | -4 | -0.12 | 8 | 0.6 | -4 | -9 | x | x | x | x | x | x
COC(=O)c1ccc2c(=O)n(CCCCCC(=O)NCCNC(C)=O)c(=O)[nH]c2c1 | -7 | 0.55 | 1 | 5.4* | 0 | -9 | 0.0084 | 0.0069 | 0.034 | 0.0079 | 0.022 | 0.011
Clc1ccc2nc(C3CCN(Cc4nnnn4C4CCCCC4)CC3)[nH]c2c1 | -12 | -2.2 | -15 | -4.4* | -8 | 4 | 0.007 | 0.0061 | 0.028 | 0.0065 | u | 0.01
CCCCc1c(C)nc2ccc(C)cc2c1SCCC(=O)O | 1 | 0.23 | -18 | -3.8* | -7 | 7 | 0.0065 | u | 0.023* | 0.0075 | 0.015* | 0.01
COc1ccccc1Oc1ncnc2c1cnn2-c1ccccc1 | -1 | -1.3 | 72 | -5* | 0 | 0 | u | 0.0056 | 0.033 | 0.0036 | 0.015* | 0.011
CCOCC(=O)Nc1cc(Cl)ccc1C | 1 | -0.015 | -8 | -0.045 | 2 | 5 | x | x | x | x | x | x
CCOC(=O)c1c(-c2cccs2)csc1NC(=O)CCCC(=O)O | -10 | 0.0066 | 8 | x | 7 | 0 | 0.016 | 0.006* | 0.027 | u | 0.015 | 0.0089
COc1cc(C(=O)NCCCNc2ccc([N+](=O)[O-])cc2)cc(OC)c1OC | -1 | -1.1 | -18 | -0.46 | 6 | -3 | x | x | x | x | x | x
COc1ccc(CN2CN=C(Nc3nc4ccccc4s3)NC2)cc1 | -8 | x | 11 | -5.4* | -13 | 6 | 0.0057 | 0.0047 | 0.029 | 0.0074 | 0.019 | 0.011
CCOc1ccc(NC(=S)NC(=O)c2c(Cl)c(C)nn2C)c([N+](=O)[O-])c1 | -9 | 0.35 | 9 | 9.4* | 8 | -3 | 0.011 | 0.017* | 0.034 | u | u | 0.012
COc1cccc(C2C([N+](=O)[O-])=C(N)Oc3cc(C)oc(=O)c32)c1 (stereo unspecified) | -6 | x | x | -0.3 | -3 | -10 | x | x | x | x | x | x
CC(C1CC2CCC1C2)n1c(-c2ccco2)n[nH]c1=S (stereo unspecified) | 5 | 0.83 | 72* | 21* | -7 | 5 | 0.017* | 0.07* | u | 0.028* | 0.056* | 0.016*
O=C(CN1CCCCCCC1)Nc1cccc(Cl)c1Cl | -5 | 0.12 | -2 | 1.3 | -4 | -7 | x | x | x | x | x | x
CC(=O)Nc1nonc1NC(=O)COc1ccccc1 | 5 | -1.1 | -14 | -0.0027 | 3 | -1 | x | x | x | x | x | x
CCCCN(C)CCCNC(=O)C1CC(=O)N(Cc2ccc(OC)cc2)C1 (stereo unspecified) | -3 | 0.017 | 4 | x | -12 | -5 | 0.009 | 0.0051 | 0.031 | 0.0075 | 0.019 | 0.011
O=C(CCCN1Cc2ccccc2C1)c1ccc(F)cc1 | -1 | -0.13 | -4 | -0.18 | 26 | -9 | x | x | x | x | x | x
COc1ccc(C(C(=O)NC2CCCCC2)N(C(=O)CCl)c2cccc(Cl)c2)cc1 (stereo unspecified) | 0 | x | -24 | -0.33 | 3 | 5 | x | x | x | x | x | x
S=C1NCCNC(=S)NCCOCCOCCN1 | -2 | 0.11 | -1 | 0.43 | -12 | -13 | x | x | x | x | x | x
O=C(NC(=S)NCC1CCCO1)c1ccc(Cl)cc1Cl (stereo unspecified) | -6 | -0.0037 | 3 | 9* | -4 | -4 | 0.0097 | 0.029* | 0.029 | 0.011* | u | 0.0094
SMILES | RBBP9 inh | ROMK mod | WT yeast gro inh | Cl transport mod | 14-3-3 Bad inh | NCF1 inh | KCC2 secondary | KCC2 bumet counter | KCC2 secondary2 | HEK counter1 | KCC2 ouabain | HEK293 Tl flux2
C/C(=N\NC(=O)CN(c1ccc(Oc2ccccc2)cc1)S(C)(=O)=O)C(C)(C)C | -2 | -0.027 | 5 | 0.43 | -12 | -10 | x | x | x | x | x | x
Cn1ncc([N+](=O)[O-])c1C(=O)N/N=C/c1cccc([N+](=O)[O-])c1 | -2 | x | -7 | x | -4 | 0 | x | x | x | x | x | x
COc1ccc(Nc2nc(Nc3ccc(OC)cc3OC)nc(N3CCN(C)CC3)n2)c(OC)c1 | -5 | 0.0084 | 22 | -0.5 | 4 | -26 | x | x | x | x | x | x
O=C(Cc1cccc2ccccc12)N/N=C/c1ccc(Sc2cccc3cccnc23)o1 | -7 | 0.0018 | 5 | 10* | 3 | -58 | 0.0062 | 0.013* | 0.036 | 0.011* | 0.025* | 0.013*
Fc1ccc(NC(=S)N/N=C/c2ccc(F)c(F)c2)cc1 | -11 | 0.13 | 15 | 27* | -12 | -1 | 0.016* | 0.063* | 0.031 | 0.022* | 0.044* | 0.013*
CCc1nn(C(C)C(=O)NC(C)CCc2ccco2)c(=O)c2cc3occc3n12 (stereo unspecified) | -15 | x | 8 | -0.77 | -6 | -2 | x | x | x | x | x | x
